Experimental data as given in ChEMBL document CHEMBL1123752, “Hexahydro-1H-1-pyrindines from acid rearrangement of 9-alkylidene-5-(m-methoxyphenyl)-2-methylmorphans. A new structural type of narcotic antagonists” (J Med Chem, 1987).
Activity calls are given as the source filed them. No cut-off for these calls is given here.

Columns and labels:
Mus musculus [1] = assay: Antinociceptive activity was determined by tail flick test in mice after subcutaneous administration; I means inactive at 1,10 or 30.0 mg/kg; assay type: functional, organism-based; set-up: dose 30 mg/kg
How it was run: (§1)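 Mice were dosed subcutaneously. Antinociceptive […] is given in mg/kg with 95% confidence limits.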

Mus musculus [2] = assay: Antinociceptive activity was determined by p-phenylquinone-writhing test in mice after subcutaneous administration; I means inactive at 1,10 or 30.0 mg/kg; assay type: functional, organism-based; set-up: dose 30 mg/kg; how it was run: as §1
Mus musculus [3] = assay: Antinociceptive activity was determined by hot plate test in mice after subcutaneous administration at 50 mg/kg; assay type: functional
How it was run: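 Mouse hot-plate assay with subcutaneous dosing. Activity is reported as percent effect at a single 50 mg/kg dose.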

Mus musculus [4] = assay: Compound administered subcutaneously was evaluated for opioid antagonist activity versus morphine by tail flick antagonism test in mice.; assay type: functional
How it was run: (§2)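 Mouse tail-flick test run against morphine, with test agent given subcutaneously. Antagonist AD50 is given in mg/kg with 95% confidence limits.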

Mu-type opioid receptor = Mu-type opioid receptor (Rattus norvegicus, UniProt P33535); assay: Compound administered subcutaneously was evaluated for inhibition constant measured as the displacement of [3H]DAGO from rat brain
Mu-type opioid receptor, sequence (P33535 whole entry): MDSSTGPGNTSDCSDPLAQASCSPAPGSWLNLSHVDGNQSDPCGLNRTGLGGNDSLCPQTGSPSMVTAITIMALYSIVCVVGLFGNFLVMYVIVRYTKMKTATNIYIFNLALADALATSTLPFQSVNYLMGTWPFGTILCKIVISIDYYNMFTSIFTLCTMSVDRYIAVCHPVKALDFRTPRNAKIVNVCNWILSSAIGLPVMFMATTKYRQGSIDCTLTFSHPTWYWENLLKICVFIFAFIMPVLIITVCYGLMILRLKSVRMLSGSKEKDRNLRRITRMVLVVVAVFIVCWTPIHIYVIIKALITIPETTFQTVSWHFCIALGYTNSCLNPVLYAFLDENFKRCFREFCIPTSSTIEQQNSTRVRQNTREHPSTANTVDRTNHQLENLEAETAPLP
How it was run: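 Membranes from adult male Sprague-Dawley rat whole brain minus cerebellum, washed in 20 mM potassium phosphate pH 7.4, about 1 mg protein per tube. [³H]DAGO was added from a 2 nM solution. Nonspecific binding was defined with 10 μM naloxone (final). Incubation 45 min at 25 °C, then glass-fibre filtration and scintillation counting. Ki was derived by Cheng–Prusoff.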

Mus musculus [5] = assay: Antinociceptive activity was determined by p-phenylquinone-writhing test in mice after subcutaneous administration; assay type: functional; details: sc; how it was run: as §1
Mus musculus [6] = assay: Compound administered subcutaneously was evaluated for Opioid antagonist activity versus morphine by tail flick antagonism test in mice.; assay type: functional; how it was run: as §2
Mus musculus [7] = assay: Antinociceptive activity was determined by tail flick test in mice after subcutaneous administration; IA means inactive at 1,10 or 30.0 mg/kg; assay type: functional, organism-based; set-up: dose 30 mg/kg; how it was run: as §1
Mus musculus [8] = assay: Antinociceptive activity was determined by hot plate test in mice after subcutaneous administration;IA means inactive at 1,10 or 30.0 mg/kg; assay type: functional, organism-based; set-up: dose 30 mg/kg; how it was run: as §1
Mus musculus [9] = assay: Compound administered subcutaneously was evaluated for Opioid antagonist activity versus morphine by tail flick antagonism test in mice 95% confidence limits are in brackets; assay type: functional; how it was run: as §2
Mus musculus [10] = assay: Compound administered subcutaneously was evaluated for antinociceptive activity determined by p-phenylquinone-writhing test in mice; assay type: functional; details: sc; how it was run: as §1

For `CN1CC=C(c2cccc(O)c2)[C@@]2(C)CCC[C@@H]12`, the ED50 (Mus musculus [1]) was “inactive”, the ED50 (Mus musculus [2]) was “inactive” and the Effect (Mus musculus [3]) was 40%. It also gave an AD50 (Mus musculus [4]) of 1.7 mg/kg and a Ki (Mu-type opioid receptor) of 81 nM.
With `CC[C@]12CCC[C@H]1N(C)CC=C2c1cccc(O)c1` the ED50 (Mus musculus [5]) was 35.5 mg/kg, the AD50 (Mus musculus [6]) was 2.1 mg/kg and the ED50 (Mus musculus [7]) was “inactive”. The Ki (Mu-type opioid receptor) was 84 nM and the ED50 (Mus musculus [8]) was “inactive”.
For `C=CCN1CC[C@]23c4c5ccc(O)c4O[C@H]2[C@@H](O)C=C[C@H]3[C@H]1C5.Cl` [NALORPHINE HYDROCHLORIDE], the AD50 (Mus musculus [9]) was 2.6 mg/kg, the ED50 (Mus musculus [7]) was “inactive” and the Ki (Mu-type opioid receptor) was 2 nM. For the same compound, the ED50 (Mus musculus [10]) was 0.6 mg/kg.
